The source made the active and inactive calls. The rule behind the calls is not given here.
Legend:
[1] = biological target: Muscarinic acetylcholine receptor M3 (Cavia porcellus) (UniProt Q8VH26); experiment: Intrinsic activity at muscarinic M3 receptor in guinea pig ileum assessed as inhibition of electrically-stimulated muscle contraction relative to bathanecol; assay type: tissue-based
Outline: (§1)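 Male guinea pig (250-350 g, fasted 24 h) ileal segments 2-3 cm, 1.0 g tension, 37 °C, Krebs-Henseleit with carbogen; 45 min equilibration, isometric contractions. Cumulative agonist concentration-response curves; pD2 by linear regression; intrinsic activity relative to bethanechol maximum; means ± SEM of four to six experiments.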

[2] = Agonist activity at muscarinic M4 receptor in guinea pig lung assessed as inhibition of electrically-stimulated muscle contraction; assay type: functional, Cavia porcellus
[3] = biological target: T1, Muscarinic acetylcholine receptor M1 (Homo sapiens, UniProt P11229); experiment: Displacement of [3H]NMS from human muscarinic M1 receptor expressed in CHO cells by microplate scintillation counting; assay type: cell-based
T1 sequence (P11229 whole entry): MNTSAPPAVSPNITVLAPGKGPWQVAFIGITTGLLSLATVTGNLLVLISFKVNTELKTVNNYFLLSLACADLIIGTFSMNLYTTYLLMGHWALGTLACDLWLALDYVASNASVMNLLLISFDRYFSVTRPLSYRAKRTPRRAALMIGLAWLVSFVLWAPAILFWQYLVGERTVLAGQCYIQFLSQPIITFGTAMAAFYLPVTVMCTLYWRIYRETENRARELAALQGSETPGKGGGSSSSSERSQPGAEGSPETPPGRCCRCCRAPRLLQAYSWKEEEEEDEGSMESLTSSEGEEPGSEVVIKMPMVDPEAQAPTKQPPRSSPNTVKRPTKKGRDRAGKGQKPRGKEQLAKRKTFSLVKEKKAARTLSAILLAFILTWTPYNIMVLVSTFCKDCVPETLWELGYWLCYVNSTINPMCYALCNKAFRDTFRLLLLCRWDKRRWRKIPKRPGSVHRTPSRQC

Cavia porcellus [4] = organism: Cavia porcellus; experiment: Intrinsic activity at muscarinic M4 receptor in guinea pig lung assessed as inhibition of electrically-stimulated muscle contraction relative to bathanecol
Outline: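 Male guinea pig peripheral lung strips (15 × 2 × 2 mm) from lower lobe, 0.3 g resting tension, 37 °C, Krebs-Henseleit with carbogen; 45 min equilibration, isometric contractions. Cumulative agonist concentration-response curves; pD2 by linear regression; intrinsic activity relative to bethanechol maximum; means ± SEM of four to six experiments.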

Cavia porcellus [5] = organism: Cavia porcellus; experiment: Antagonist activity at muscarinic M2 receptor in guinea pig atrium assessed as effect on muscle contraction up to 10 uM; assay type: functional, tissue-based; conditions: Cardiac atrium
[6] = biological target: T2, Muscarinic acetylcholine receptor M4 (Homo sapiens, UniProt P08173); experiment: Displacement of [3H]NMS from human muscarinic M4 receptor expressed in CHO cells by microplate scintillation counting; assay type: cell-based
T2 sequence (P08173 whole entry): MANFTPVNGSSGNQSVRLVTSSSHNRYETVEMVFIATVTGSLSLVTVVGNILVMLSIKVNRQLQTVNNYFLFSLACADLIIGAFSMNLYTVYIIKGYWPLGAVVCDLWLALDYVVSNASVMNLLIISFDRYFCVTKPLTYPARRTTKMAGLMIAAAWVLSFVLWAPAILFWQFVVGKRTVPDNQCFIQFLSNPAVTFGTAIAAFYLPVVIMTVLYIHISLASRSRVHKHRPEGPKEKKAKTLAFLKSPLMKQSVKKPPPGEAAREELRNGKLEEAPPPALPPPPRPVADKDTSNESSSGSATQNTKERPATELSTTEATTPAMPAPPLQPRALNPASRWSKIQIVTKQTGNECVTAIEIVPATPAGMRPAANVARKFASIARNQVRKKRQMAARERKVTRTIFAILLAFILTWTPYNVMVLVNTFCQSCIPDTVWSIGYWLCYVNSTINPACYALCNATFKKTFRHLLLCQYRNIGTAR

[7] = biological target: Muscarinic acetylcholine receptor M3 (Cavia porcellus) (UniProt Q8VH26); experiment: Agonist activity at muscarinic M3 receptor in guinea pig ileum assessed as inhibition of electrically-stimulated muscle contraction; assay type: functional, tissue-based; outline: as §1
[8] = biological target: T3, Muscarinic acetylcholine receptor M2 (Homo sapiens, UniProt P08172); experiment: Displacement of [3H]NMS from human muscarinic M2 receptor expressed in CHO cells by microplate scintillation counting; assay type: cell-based
T3 sequence (P08172 whole entry): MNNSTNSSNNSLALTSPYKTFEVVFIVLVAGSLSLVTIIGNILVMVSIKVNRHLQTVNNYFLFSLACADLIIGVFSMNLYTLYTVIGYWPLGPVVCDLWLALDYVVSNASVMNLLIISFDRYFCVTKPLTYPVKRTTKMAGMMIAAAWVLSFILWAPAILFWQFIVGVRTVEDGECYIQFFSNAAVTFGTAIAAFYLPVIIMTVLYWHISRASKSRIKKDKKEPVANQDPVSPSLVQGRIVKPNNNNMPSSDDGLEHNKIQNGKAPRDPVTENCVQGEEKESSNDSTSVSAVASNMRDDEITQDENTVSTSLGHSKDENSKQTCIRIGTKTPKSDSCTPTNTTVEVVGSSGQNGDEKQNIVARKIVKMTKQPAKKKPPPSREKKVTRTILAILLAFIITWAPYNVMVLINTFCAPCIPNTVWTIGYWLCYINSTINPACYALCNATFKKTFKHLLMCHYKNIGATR

[9] = biological target: Muscarinic acetylcholine receptor M3 (Homo sapiens, UniProt P20309); experiment: Displacement of [3H]NMS from human muscarinic M3 receptor expressed in CHO cells by microplate scintillation counting; assay type: cell-based
Chain of Muscarinic acetylcholine receptor M3 (P20309 whole entry): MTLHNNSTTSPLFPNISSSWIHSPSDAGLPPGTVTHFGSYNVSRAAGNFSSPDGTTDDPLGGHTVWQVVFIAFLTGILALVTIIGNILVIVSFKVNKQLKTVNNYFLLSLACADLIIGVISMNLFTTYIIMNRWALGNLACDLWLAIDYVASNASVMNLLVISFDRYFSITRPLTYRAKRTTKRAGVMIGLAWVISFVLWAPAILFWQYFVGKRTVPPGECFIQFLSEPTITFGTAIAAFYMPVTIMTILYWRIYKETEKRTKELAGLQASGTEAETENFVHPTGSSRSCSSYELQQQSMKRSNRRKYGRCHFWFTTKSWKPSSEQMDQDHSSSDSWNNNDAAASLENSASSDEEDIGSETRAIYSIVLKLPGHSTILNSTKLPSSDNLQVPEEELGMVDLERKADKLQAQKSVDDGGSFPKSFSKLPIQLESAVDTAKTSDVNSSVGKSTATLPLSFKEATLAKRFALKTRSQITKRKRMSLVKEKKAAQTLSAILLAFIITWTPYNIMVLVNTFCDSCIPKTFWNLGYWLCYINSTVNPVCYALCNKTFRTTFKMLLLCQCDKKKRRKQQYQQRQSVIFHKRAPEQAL

Oryctolagus cuniculus [10] = organism: Oryctolagus cuniculus; experiment: Antagonist activity at muscarinic M1 receptor in New Zealand White rabbit vas deferens assessed as effect on muscle contraction up to 30 uM; assay type: functional, tissue-based
Oryctolagus cuniculus [11] = organism: Oryctolagus cuniculus; experiment: Agonist activity at muscarinic M1 receptor in New Zealand White rabbit vas deferens assessed as inhibition of electrically-stimulated muscle contraction; assay type: functional
Outline: (§2)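 Prostatic portion of male-free-listed New Zealand white rabbit (3.0-3.5 kg, fasted 24 h) vas deferens in modified Krebs, 31 °C, 95% O2-5% CO2; 45 min stabilisation, field stimulation 2 Hz, 5 ms, 5 V; isometric recording. Cumulative concentration-response curves; pD2 by linear regression; intrinsic activity as fraction of McN-A-343 maximum; means ± SEM of four to six experiments.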

[12] = biological target: T4, Muscarinic acetylcholine receptor M5 (Homo sapiens, UniProt P08912); experiment: Displacement of [3H]NMS from human muscarinic M5 receptor expressed in CHO cells by microplate scintillation counting; assay type: cell-based
T4 sequence (P08912 whole entry): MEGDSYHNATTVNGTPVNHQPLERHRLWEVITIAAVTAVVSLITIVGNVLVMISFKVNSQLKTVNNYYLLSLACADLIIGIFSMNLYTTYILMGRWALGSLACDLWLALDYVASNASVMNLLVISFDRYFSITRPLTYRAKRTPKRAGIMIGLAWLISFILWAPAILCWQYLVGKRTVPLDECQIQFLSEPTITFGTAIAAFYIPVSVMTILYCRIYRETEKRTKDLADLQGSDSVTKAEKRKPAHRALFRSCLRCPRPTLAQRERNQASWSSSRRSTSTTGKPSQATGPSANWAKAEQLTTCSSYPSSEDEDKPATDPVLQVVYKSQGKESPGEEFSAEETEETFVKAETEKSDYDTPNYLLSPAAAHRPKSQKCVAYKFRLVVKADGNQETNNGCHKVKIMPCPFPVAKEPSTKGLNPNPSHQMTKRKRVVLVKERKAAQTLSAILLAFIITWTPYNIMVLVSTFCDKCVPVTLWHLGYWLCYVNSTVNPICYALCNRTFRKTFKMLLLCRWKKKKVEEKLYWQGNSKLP

Cavia porcellus [13] = organism: Cavia porcellus; experiment: Selectivity ratio of pD2 for guinea pig muscarinic M4 receptor to pD2 for guinea pig muscarinic M3 receptor
[14] = Agonist activity at muscarinic M2 receptor in guinea pig atrium assessed as inhibition of electrically-stimulated muscle contraction; assay type: functional, Cavia porcellus, Cardiac atrium
Cavia porcellus [15] = organism: Cavia porcellus; experiment: Selectivity ratio of pD2 for guinea pig muscarinic M3 receptor to pD2 for guinea pig muscarinic M2 receptor
Cavia porcellus [16] = organism: Cavia porcellus; experiment: Intrinsic activity at muscarinic M2 receptor in guinea pig atrium assessed as inhibition of electrically-stimulated muscle contraction relative to bathanecol; assay type: tissue-based; conditions: Cardiac atrium
Cavia porcellus [17] = organism: Cavia porcellus; experiment: Selectivity ratio of pD2 for guinea pig muscarinic M3 receptor to pD2 for guinea pig muscarinic M4 receptor
[18] = Selectivity ratio of pD2 for guinea pig muscarinic M3 receptor to pD2 for rabbit M1 receptor
Oryctolagus cuniculus [19] = organism: Oryctolagus cuniculus; experiment: Intrinsic activity at muscarinic M1 receptor in New Zealand White rabbit vas deferens assessed as inhibition of electrically-stimulated muscle contraction relative to McN-A-343; assay type: tissue-based; outline: as §2
Cavia porcellus [20] = organism: Cavia porcellus; experiment: Antagonist activity at muscarinic M4 receptor in guinea pig lung assessed as effect on muscle contraction up to 10 uM; assay type: functional
[21] = Antagonist activity at muscarinic M1 receptor in New Zealand White rabbit vas deferens assessed as effect on muscle contraction; assay type: functional, Oryctolagus cuniculus
[22] = Antagonist activity at muscarinic M4 receptor in guinea pig lung assessed as effect on muscle contraction; assay type: functional, Cavia porcellus
Cavia porcellus [23] = organism: Cavia porcellus; conditions: Cardiac atrium
[24] = biological target: Muscarinic acetylcholine receptor M3 (Cavia porcellus) (UniProt Q8VH26); conditions: Ileum

Chain of Muscarinic acetylcholine receptor M3 (Cavia porcellus) (Q8VH26 1-587): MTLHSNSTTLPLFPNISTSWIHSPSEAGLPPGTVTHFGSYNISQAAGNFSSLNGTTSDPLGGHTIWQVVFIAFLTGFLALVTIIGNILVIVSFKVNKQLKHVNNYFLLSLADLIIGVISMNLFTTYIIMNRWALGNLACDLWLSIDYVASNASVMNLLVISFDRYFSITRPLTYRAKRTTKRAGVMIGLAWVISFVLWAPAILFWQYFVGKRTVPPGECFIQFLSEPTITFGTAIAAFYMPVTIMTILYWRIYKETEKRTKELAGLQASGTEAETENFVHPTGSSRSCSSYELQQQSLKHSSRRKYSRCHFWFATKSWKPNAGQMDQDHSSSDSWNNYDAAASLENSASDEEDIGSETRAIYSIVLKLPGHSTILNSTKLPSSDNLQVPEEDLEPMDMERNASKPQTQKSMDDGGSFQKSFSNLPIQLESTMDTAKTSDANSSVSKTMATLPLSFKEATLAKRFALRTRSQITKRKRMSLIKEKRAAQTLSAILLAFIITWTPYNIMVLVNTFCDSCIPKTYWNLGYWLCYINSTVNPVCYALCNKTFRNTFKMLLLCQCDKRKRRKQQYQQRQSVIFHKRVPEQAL

| Structure (SMILES) | Intrinsic activity [1] | pD2 [2] | Ki [3] | Intrinsic activity (Cavia porcellus [4]) | pKb (Cavia porcellus [5]) | Ki [6] | pD2 [7] | Ki [8] | Ki [9] | pKb (Oryctolagus cuniculus [10]) | pD2 (Oryctolagus cuniculus [11]) | Ki [12] | pD2 [14] | Selectivity ratio (Cavia porcellus [15]) | Intrinsic activity (Cavia porcellus [16]) | pKb (Cavia porcellus [20]) | other results |
| --- | --- | --- | --- | --- | --- | --- | --- | --- | --- | --- | --- | --- | --- | --- | --- | --- | --- |
| CC1(C)CO[C@H](C[N+](C)(C)C)CO1.[I-] | 0.68 | 4.85 | > 100 µM | 0.22 | inactive | > 100 µM | 4.91 | 95.5 µM | 77.6 µM | inactive | inactive | > 100 µM |  |  |  |  |  |
| C[C@@H]1OC[C@@H](C[N+](C)(C)C)O[C@H]1C.[I-] (relative stereo) | 0.88 | 5.08 | 24.5 µM | 0.35 |  | 30.9 µM | 6.95 | 13.8 µM | 11 µM | inactive | inactive | 15.5 µM | 4.93 | 105 | 0.8 |  | Selectivity ratio (Cavia porcellus [13]): 74 |
| CC1(C)COC[C@@H](C[N+](C)(C)C)O1.[I-] | 1.16 | 4.85 | 47.9 µM | 0.18 |  | 44.7 µM | 6.94 | 18.2 µM | 21.4 µM | inactive | inactive | 28.2 µM | 5.03 | 81 | 0.73 |  | Selectivity ratio (Cavia porcellus [17]): 123; Selectivity ratio [18]: > 275 |
| C[C@@H]1O[C@H](C[N+](C)(C)C)COC1(C)C.[I-] (relative stereo) | 0.47 |  | 67.6 µM |  |  | 57.5 µM | 5.12 | 60.3 µM | 32.4 µM |  |  | 52.5 µM | 4.92 |  | 0.33 | inactive | Intrinsic activity (Oryctolagus cuniculus [19]): 0; pKb [21]: 4.61 |
| C[C@H]1OC[C@@H](C[N+](C)(C)C)OC1(C)C.[I-] (relative stereo) | 0.47 |  | 20 µM | 0 |  | 25.7 µM | 5.25 | 27.5 µM | 16.2 µM | inactive | inactive | 32.4 µM |  |  |  |  | pKb [22]: 5.15 |
| C[C@H]1O[C@H](C[N+](C)(C)C)COC1(C)C (relative stereo) |  |  | 95.5 µM |  | inactive | 87.1 µM | inactive | 72.4 µM | 46.8 µM | inactive | inactive | 83.2 µM |  |  |  | inactive | pKb (Cavia porcellus [23]): inactive; pKb [24]: inactive |

— ChEMBL document CHEMBL1153096, “Properly substituted 1,4-dioxane nucleus favours the selective M3 muscarinic receptor activation” (Bioorg Med Chem, 2009)
